The list is not random: actives were taken first. Their share in the collection is about 2.6%.
Scp1 inh: Scp-1 (human) phosphatase inhibition; Q9GZU7; Recombinant Scp1, phosphopeptide, malachite green phosphate absorbance; inhibition, % at 20 µM; 0.88% of 340,000 active;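 active = inhibition above about 50% at 20 µM, limit read from the data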;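 also: plate controls were DMSO wells with enzyme for no effect and wells lacking enzyme for full effect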
Target sequence (Q9GZU7 76-261 limits assumed): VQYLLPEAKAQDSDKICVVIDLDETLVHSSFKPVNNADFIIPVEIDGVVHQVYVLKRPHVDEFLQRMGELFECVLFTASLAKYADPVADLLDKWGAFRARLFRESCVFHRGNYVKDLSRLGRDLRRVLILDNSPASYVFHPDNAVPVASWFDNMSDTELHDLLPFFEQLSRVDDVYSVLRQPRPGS
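Test system: SCP-1 catalytic domain; Buffer or medium: Acidic Tris acetate buffer with magnesium and detergent; Also added: Phosphorylated 17-residue peptide substrate; Compound: single 20 µM dose, 1% DMSO; Schedule: enzyme reaction 45 min at room temperature, colour 5 min, stabilisation 30 min; Signal: Phosphate-binding colour reagent, absorbance read at 630 nm.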
STEP block: blocks human striatal-enriched tyrosine phosphatase; P54829; recombinant STEP, OMFP fluorogenic substrate, fluorescence; inhibition, % at 20 µM; 0.25% of 360,000 active;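 active = inhibition at 20 µM, scaled per plate between control wells, above about 37%, limit read from the data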;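 also: 0% = DMSO with enzyme and substrate and 100% = substrate only without enzyme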
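Also added – OMFP at 25 µM · Test system – STEP tyrosine phosphatase · Technique – FITC-channel fluorescence of OMFP product · Schedule – 20 min at room temperature, dark · Evaluation – control-normalized % inhibition with plate pattern correction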
rCAG binder: molecules binding r(CAG) RNA repeats | r(CAG) RNA repeat, TO-PRO-1 dye displacement fluorescence | AID 651821 | inhibition, % at 3 µM | 1.3% of 370,000 active;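 active = inhibition above the plate cutoff, the mean of all test compounds on that plate plus 3 SD, cut at about 35% in these data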;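 also: 0% = DMSO alone and 100% = 100 µM mitoxantrone as full dye displacement; higher means more dye released from RNA so lower well fluorescence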
LMPTP inh: LMPTP (human) inhibition. recombinant LMPTP-A, OMFP fluorogenic substrate, fluorescence intensity. P24666. 0.22% of 360,000 active. inhibition, % at 20 µM;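 active = compounds that cut the enzyme signal by at least half of the control window in the single-dose screen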;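 also: plate controls were DMSO wells with enzyme plus substrate for no effect and substrate without enzyme for full effect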
Target sequence (P24666 whole entry, looked up): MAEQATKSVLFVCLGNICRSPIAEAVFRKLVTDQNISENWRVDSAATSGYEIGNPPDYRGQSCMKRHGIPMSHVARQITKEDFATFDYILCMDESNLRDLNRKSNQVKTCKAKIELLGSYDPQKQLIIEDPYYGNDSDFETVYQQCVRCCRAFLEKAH
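Assay system: LMPTP-A, protein tyrosine phosphatase of low molecular weight / Medium: pH 6.0 Bis-Tris buffer with DTT and Triton X-100 / Schedule: 50 min enzyme reaction at room temperature, protected from light / Measured by: endpoint fluorescence intensity from OMFP dephosphorylation / Read-out basis: % inhibition relative to no-enzyme and uninhibited control wells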
NadD inh: blocks S. aureus nicotinate mononucleotide adenylyltransferase; purified NadD enzyme, colorimetric absorbance read-out; inhibition, % at 20 µM; 0.78% of 360,000 active; in the data active = inhibition above about 26%
Scp-1 conf: Scp-1 (human) inhibition, single-dose confirmed | inhibition, % at 20 µM | AID 540281 | recombinant SCP-1 catalytic domain, phosphate release, malachite green absorbance | 61% of 2,500 active | shares compounds with Scp1 inh;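 also: plate controls were DMSO with enzyme for no effect and buffer wells lacking enzyme for full effect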
MG interference: counter-screen for Scp-1 inhibitors: colorimetric interference | AID 540313 | apparent inhibition (interference), % at 20 µM | shares compounds with Scp1 inh | Colorimetric interference counterscreen, malachite green absorbance 630 nm | 2,500 tested, under 10 active;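 also: compounds added after enzyme reaction finished so only phosphate colour detection is probed; plate controls were DMSO wells with completed Scp-1 reaction for no effect and substrate wells lacking enzyme for full effect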
Scp1 DSF: validation of human Scp-1 inhibitors by thermal shift binding | Recombinant SCP1, Sypro Orange thermal shift Tm | 25% of 1,500 active | thermal shift relative to vanadate control, % at 40 µM | AID 540329 | shares compounds with Scp1 inh;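 active = substances whose mean melting-temperature shift, as a percentage of the reference inhibitor's shift, reaches about 5.3%, limit read from the data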;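 also: 0% = Tm of DMSO wells and 100% = Tm with sodium orthovanadate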
* hit, by the source's call; . = no result shown.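 The calls were made as follows, unless noted: active = inhibition of at least 30% at 20 µM; inactive = the rest.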

SMILES	Scp1 inh	STEP block	rCAG binder	LMPTP inh	NadD inh	Scp-1 conf	MG interference	others
CC(C)C(=O)NCCCc1ccccc1	-2.0	-1.9	0.8	-1.6	-2.1	.	.
CCc1nnc(NC(=O)c2cc(OC)c(OC)cc2[N+](=O)[O-])s1	-8.6	-1.7	-1.0	-1.5	-3.2	.	.
CC1C=CC(C)C(C(=O)O)C1C(=O)O (stereo not drawn)	85.7*	3.2	4.9	-1.1	2.5	55.0*	-20.0	Scp1 DSF=-25.7
Cc1cccc(OCCOCCN2CCNCC2)c1C	0.0	-2.5	0.9	-3.3	-3.9	.	.
CCCCOCCCNC(=O)C[C@@H]1C(=O)N(Cc2ccc(OC)cc2)C2=CCN(C(=O)OC(C)(C)C)C[C@]21C(=O)OCC	.	.	1.5	.	.	.	.
Nc1[nH]c2cc(Cl)ccc2c1C(=O)NCCc1ccc(Cl)cc1	.	.	8.3	.	.	.	.
Cc1ccc(C(=O)OCC(=O)c2ccc(CC(=O)N3CCOCC3)s2)cc1C	55.5*	2.7	18.2	3.9	3.1	56.6*	-15.6	Scp1 DSF=3.5
CC(=O)NCCNC(=O)Cn1nnc(-c2ccccc2)c1COc1ccc2ccccc2c1	.	0.7	1.6	-0.1	0.3	.	.
N#CCC(=O)N/N=C/c1ccc(Sc2nc3ccccc3s2)o1	98.7*	0.0	18.4	0.7	8.1	81.4*	-10.6	Scp1 DSF=8.1*
Cc1ccc(-n2c(Cc3cccs3)nnc2SCC(=O)Nc2ccccc2-c2ccccc2)cc1	.	.	3.5	.	.	.	.
Cc1cccc(NC(=O)c2cc(-c3ccco3)nc3ccccc23)n1	0.6	4.4	4.7	-0.4	-2.5	.	.
Cc1ccc(S(=O)(=O)N2CCN(C(=O)COC(=O)CCOc3cc(C)ccc3C)CC2)c(C)c1	-11.2	1.1	5.2	4.4	-4.4	.	.
Cc1nnsc1-c1c(C(=O)O)c(C)nn1-c1ccc(OC(F)(F)F)cc1	91.1*	0.0	-0.2	-1.1	-4.0	-7.8	-10.7
Cc1ccc(NC(=O)[C@H]2CC(=O)O[C@@H]2c2ccccc2)c(C)c1	.	.	-1.2	.	.	.	.
COc1ccc(NC(=O)CSc2nnc(-c3ccco3)c(-c3ccco3)n2)cc1OC	12.2	-2.2	12.6	1.4	-0.9	.	.
CCOc1ccc(/C=N/NC(=O)Cc2csc(Nc3cccc(C(F)(F)F)c3)n2)c(OCC)c1	0.5	0.5	9.3	2.0	8.7	.	.
Cc1[nH]c(=O)c(C#N)c(C)c1CCC(=O)Nc1cc(S(C)(=O)=O)ccc1Cl	58.1*	-0.7	1.2	-1.5	-9.3	1.7	-8.2
O=C(Cn1cnc2c(nnn2-c2cccc(Cl)c2)c1=O)NCc1ccccc1	52.8*	7.9	2.0	32.6	0.4	61.7*	-17.5	Scp1 DSF=-5.2
CCCCOCCCNC(=O)C[C@H]1C[C@@]2(C(=O)OC)C(=C[C@H](C(C)C)O[C@@H]2C2CC2)N(Cc2ccccc2)C1=O	.	.	-0.2	.	.	.	.
CNS(=O)(=O)c1cccc(C(=O)OCC(=O)NC(C)CCc2ccccc2)c1 (stereo not drawn)	-11.0	0.9	-0.7	-0.9	-5.0	.	.
CCCN(CCC)C(=O)CSc1nc2c(sc(=S)n2-c2ccc(OCC)cc2)c(=O)[nH]1	-10.7	2.3	24.5	0.0	23.5	.	.
CCOC(Cn1c(SCc2cc(C(C)=O)ccc2OC)nc2ccccc2c1=O)OCC	-1.9	-1.9	-2.4	-1.1	0.8	.	.
CC(=O)N=c1c(C#N)cc2c(=O)n3cccc(C)c3nc2n1Cc1ccco1	69.6*	16.7	7.8	3.5	9.9	25.3	-19.2
COc1ccc(C(C)=O)cc1CSc1nc2cc(C(=O)O)ccc2c(=O)n1Cc1ccccc1	51.0*	13.3	14.8	1.2	14.3	29.0	-22.1
Cc1ccc(S(=O)(=O)N2CCCC2C(=O)N2CCN(c3ccccc3)CC2)cc1 (stereo not drawn)	.	.	-1.3	.	.	.	.
SMILES	Scp1 inh	STEP block	rCAG binder	LMPTP inh	NadD inh	Scp-1 conf	MG interference	others
COC(=O)c1ccc(NC(=O)c2ccc(NC(=O)c3ccco3)cc2)cc1	7.0	14.7	-3.8	47.9	8.6	.	.
Cc1ccc(S(=O)(=O)N2CCN(C(=O)c3cccc(-n4cccc4)c3)CC2)cc1	85.6*	4.5	5.7	5.5	1.1	43.4*	-5.2	Scp1 DSF=-0.4
CCOC(=O)C1=C(C)NC(=O)NC1c1c(OCC(=O)N2CCCCC2)ccc2ccccc12 (stereo not drawn)	-4.6	1.5	-6.9	-0.2	2.2	-8.4	-9.0
CCOc1cccc(=O)c2c(C)n(Cc3ccccc3)c(C)c12	-6.7	0.4	1.3	-2.4	-4.9	.	.
CN(CCc1ccccc1)C(=O)c1cc2ccccn2n1	.	.	-0.3	.	.	.	.
CCCN1CC(=O)N2[C@H](C[C@@]3(n4ccc5ccccc54)c4ccccc4N(S(=O)(=O)c4ccccc4)[C@@H]23)C1=O	.	.	6.1	.	.	.	.
CCSC1=N/C(=C\c2ccc(OC)cc2)C(=O)N1	50.1*	-1.9	-0.3	-1.4	-6.1	1.7	-3.2
Cc1cc(C)nc(N2CCC(C(=O)N(C)CCc3ccccn3)CC2)n1	.	.	-0.2	.	.	.	.
COc1ccc(CNC(=O)CSc2nc3c([nH]2)c(=O)n(C)c(=O)n3C)cc1	.	.	-0.1	.	.	.	.
CCOC(=O)c1c(-c2ccco2)csc1NC(=O)COC(=O)c1cnccn1	60.1*	1.8	30.1	4.2	20.1	29.0	-23.5
Cc1ccc2[nH]c3c(c2c1)CCC3=O	6.7	2.5	2.4	-0.8	-0.7	.	.
CC(=O)c1ccc(S(=O)(=O)Oc2ccc(C(=O)O)cc2Cl)cc1	53.0*	-3.6	5.0	-0.7	-0.5	24.1	-6.0
CC1O[C@@H](OC2C(COC3OC(CO)C(O)[C@H](O)C3O)OC(OC3CC[C@]4(C)C(CC[C@@]5(C)[C@@H]4CC=C4[C@@H]6CC(C)(C)CC[C@]6(CO)C(O)C[C@]45C)C3(C)C)C(O)C2O)C(O)C(O)C1O (stereo partly drawn)	54.8*	3.2	-5.1	8.1	-12.8	24.6	-8.7
Cc1ccc(NC(=O)CSc2nc3[nH]ncc3c(=O)[nH]2)cc1Cl	58.2*	-2.9	9.8	0.2	2.0	29.3	-12.9
CCOc1cccc(/C=N/NC(=O)CC2C(=O)NN=C2C)c1O (stereo not drawn)	-8.9	2.5	3.5	-0.8	-0.4	-5.9	-11.2
COc1cc2cnc(-c3ccccc3)c(-c3cccc(C(F)(F)F)c3)c2cc1OC	52.6*	0.5	2.9	4.4	14.7	-9.9	-9.0
OC(c1ccccc1)(c1ccccc1)C1CCN(CCCNc2cccc(Br)c2)CC1	.	.	0.8	.	.	.	.
O=C(CSc1nc2[nH]ncc2c(=O)[nH]1)Nc1ccc(Cl)c(Cl)c1	1.0	-0.3	12.9	0.3	-1.0	.	.
